Measured values reported in ChEMBL document CHEMBL1781883, “Design of novel neurokinin 1 receptor antagonists based on conformationally constrained aromatic amino acids and discovery of a potent chimeric opioid agonist-neurokinin 1 receptor antagonist” (J Med Chem, 2011).
Activity calls are given as the source filed them. No cut-off for these calls is given here.

What was measured:
Substance-P receptor [1] = molecular target: T1, Substance-P receptor (Homo sapiens, UniProt P25103); experiment: Agonist activity at human NK1 receptor expressed in CHO-K1 cells at 10^-4 M after 30 mins by aequorin luminescence assay; format: functional, cell-based
T1 sequence (P25103 whole entry): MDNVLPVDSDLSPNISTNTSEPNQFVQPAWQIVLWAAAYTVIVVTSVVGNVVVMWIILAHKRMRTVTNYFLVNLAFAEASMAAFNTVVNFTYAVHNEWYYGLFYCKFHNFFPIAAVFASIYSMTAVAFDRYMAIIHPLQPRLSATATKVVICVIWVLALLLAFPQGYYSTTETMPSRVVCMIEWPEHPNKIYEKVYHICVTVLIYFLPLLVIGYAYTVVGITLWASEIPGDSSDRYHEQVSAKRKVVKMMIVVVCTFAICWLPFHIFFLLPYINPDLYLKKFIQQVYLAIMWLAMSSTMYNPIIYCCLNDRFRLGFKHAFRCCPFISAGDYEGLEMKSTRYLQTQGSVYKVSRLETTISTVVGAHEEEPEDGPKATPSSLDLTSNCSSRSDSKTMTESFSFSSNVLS
How it was run: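 CHO-K1 cells stably expressing human NK1R and transfected with apoaequorin; loaded 4 h with 5 μM coelenterazine h in BSA-medium, diluted 10-fold, further 30 min. Compound added to wells; cells (2.5 × 10^4) injected, light read every second for 30 s, then 10 nM ATP injected as positive control and read 10 s more. Duplicates; expressed as % of luminescence at 10^-4 M SP.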

Substance-P receptor [2] = molecular target: T1, Substance-P receptor; experiment: Displacement of [3H]SP from human recombinant NK1 receptor expressed in CHO cells after 20 mins by liquid scintillation counting; format: cell-based
How it was run: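 Crude membranes from hNK1/CHO cells; 20 µg incubated with 0.4 nM [3H]SP and six test concentrations in duplicate, 50 mM Tris pH 7.4 with 5 mM MgCl2, bacitracin, bestatin, captopril, PMSF; 25 °C, 20 min. Nonspecific binding with 10 µM SP. Filtration on PEI-soaked GF/B, scintillation counting; IC50 by nonlinear regression, Ki by Cheng–Prusoff; three independent experiments, mean ± SEM.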

Substance-P receptor [3] = molecular target: T1, Substance-P receptor; experiment: Antagonist activity at human NK1 receptor expressed in CHO-K1 cells assessed as inhibition of substance P-induced calcium-dependent aequorine luminescence; format: functional, cell-based; details: read-out: pA2 (converted)
How it was run: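 Aequorin-expressing CHO-K1/hNK1 cells charged 4 h with 5 μM coelenterazine h, then diluted and held 30 min. SP series 10^-11 to 10^-4 M combined with test compound at 10^-8 to 10^-4 M; cell injection started 30 s luminescence read, then 10 nM ATP control.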

Substance-P receptor [4] = molecular target: T1, Substance-P receptor; experiment: Antagonist activity at NK1 receptor; format: functional

For `CC(=O)N1Cc2[nH]c3ccccc3c2C[C@H]1C(=O)N(C)Cc1cc(C(F)(F)F)cc(C(F)(F)F)c1`, the Activity (Substance-P receptor [1]) was “inactive”.

With `CC(=O)N1Cc2[nH]c3ccccc3c2C[C@@H]1C(=O)N(C)Cc1cc(C(F)(F)F)cc(C(F)(F)F)c1` the Activity (Substance-P receptor [1]) was “inactive”.

With `CC(=O)N[C@H]1Cc2c([nH]c3ccccc23)CN(CC(=O)N(C)Cc2cc(C(F)(F)F)cc(C(F)(F)F)c2)C1=O` the Activity (Substance-P receptor [1]) was “inactive”.

`CC(=O)N1Cc2ccccc2C[C@H]1C(=O)N(C)Cc1cc(C(F)(F)F)cc(C(F)(F)F)c1` was tested, and the Ki (Substance-P receptor [2]) was 0.032 µM, the Kb (Substance-P receptor [3]) was 0.0316 µM and the Activity (Substance-P receptor [1]) was “inactive”.

For `CC(=O)N[C@H]1Cc2c([nH]c3ccccc23)CN(Cc2cc(C(F)(F)F)cc(C(F)(F)F)c2)C1=O`, the Activity (Substance-P receptor [1]) was “inactive”.

`CC(=O)N[C@@H]1Cc2ccccc2[C@@H](c2ccccc2)N(CC(=O)N(C)Cc2cc(C(F)(F)F)cc(C(F)(F)F)c2)C1=O` was tested, and the Activity (Substance-P receptor [1]) was “inactive”.

With `CC(=O)N1Cc2ccccc2C[C@H]1C(=O)NCc1cc(C(F)(F)F)cc(C(F)(F)F)c1` the Activity (Substance-P receptor [1]) was “inactive”.

`O=C1O[C@@H](Cc2c[nH]c3ccccc23)C(=O)N1Cc1cc(C(F)(F)F)cc(C(F)(F)F)c1` gave an IC50 (Substance-P receptor [4]) of 0.025 µM.

With `CC(=O)N[C@@H]1Cc2c([nH]c3ccccc23)CN(CC(=O)N(C)Cc2cc(C(F)(F)F)cc(C(F)(F)F)c2)C1=O` the Activity (Substance-P receptor [1]) was “inactive”.

With `CC(=O)N[C@H]1Cc2ccccc2[C@@H](c2ccccc2)N(CC(=O)N(C)Cc2cc(C(F)(F)F)cc(C(F)(F)F)c2)C1=O` the Activity (Substance-P receptor [1]) was “inactive”.

`CC(=O)N[C@H]1Cc2ccccc2CN(CC(=O)N(C)Cc2cc(C(F)(F)F)cc(C(F)(F)F)c2)C1=O` was tested, and the Ki (Substance-P receptor [2]) was 0.027 µM, the Kb (Substance-P receptor [3]) was 0.00398 µM and the Activity (Substance-P receptor [1]) was “inactive”.

`CC(=O)N[C@H]1Cc2ccccc2[C@@H](c2ccccc2)N(CC(=O)NCc2cc(C(F)(F)F)cc(C(F)(F)F)c2)C1=O` was tested, and the Activity (Substance-P receptor [1]) was “inactive”.

With `CC(=O)N[C@H]1Cc2ccccc2CN(CC(=O)NCc2cc(C(F)(F)F)cc(C(F)(F)F)c2)C1=O` the Ki (Substance-P receptor [2]) was 0.387 µM, the Kb (Substance-P receptor [3]) was 0.631 µM and the Activity (Substance-P receptor [1]) was “inactive”.
